Data set [1] in a line: Therapeutic index, ratio of EC50 for african green monkey Vero cells to MIC for Mycobacterium tuberculosis H37Rv. The class given is cell-based. Conditions: read-out: TI; call rule not given here.
The subject of data set [2] is Vero. Briefly: Cytotoxicity against african green monkey Vero cells after 72 hrs by MTT assay. As to conditions: Chlorocebus sabaeus. The format is cell-based. The essentials: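 Vero (CCL-81) cells in MEM with 10% FBS, penicillin-streptomycin and Glutamax, seeded at 3.0×10⁴ per well and left to adhere overnight. Compounds added from DMSO at final 100–0.16 μM, triplicate, for 72 h at 37 °C, 4.5% CO2. Then MTT 1.0 mg/mL in phenol-red-free RPMI for 3 h, formazan dissolved in isopropanol, A570 minus A690. Viability taken relative to DMSO control; EC50 from dose-response curves.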

Data set [3] concerns Mycobacterium tuberculosis. Briefly: Antitubercular activity against Mycobacterium tuberculosis H37Rv in GAST media with glycerol and alanine after 7 to 14 days by broth microdilution method. The format is functional.
Data set [4] has as its system Mycobacterium tuberculosis. The experiment in a line: Antitubercular activity against Mycobacterium tuberculosis H37Rv in Middlebrook 7H9 broth with butyrate after 7 to 14 days by broth microdilution method. The format is functional. For orientation: Dilution methods test growth across graded concentrations, often in twofold steps.
Data set [5] relates to Mycobacterium tuberculosis. The experiment in a line: Antitubercular activity against Mycobacterium tuberculosis H37Rv in Middlebrook 7H9 broth with glucose after 7 to 14 days by broth microdilution method. The format is functional. The essentials: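 Broth microdilution of H37Rv in 7H9 with 0.8 g/L NaCl, 5 g/L BSA fraction V, 4 g/L glucose and 0.05% Tyloxapol. Run in quadruplicate from DMSO stocks with DMSO controls; isoniazid positive control.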

Data set [6] has as its system Liver. The experiment in a line: Half life in CD-1 mouse liver microsomes. The format is ADME, Microsome. A digest of the protocol: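 CD-1 mouse liver microsomes; compound from 2 mM DMSO stock in 0.1 M sodium phosphate pH 7.4 with NADPH, preincubated 5 min at 37 °C before microsomes added. Aliquots taken at 0–60 min and quenched with ice-cold acetonitrile, run in duplicate. Minus-NADPH control sampled at 0 and 60 min. Remaining parent measured by isocratic C8 HPLC with UV at 220 nm.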

The nature of data set [7]: Solubility of the compound. The format is physicochemical.
The subject of data set [8] is Liver microsomes. Briefly: Drug metabolism in human liver microsomes. The class given is ADME, Microsome. For orientation: Liver microsomes are vesicles of endoplasmic reticulum, rich in cytochrome P450 enzymes.
In data set [9] the test system is Liver microsomes. Briefly: Half life in human liver microsomes. The format is ADME, Microsome.

SMILES strings stand for the structures. Values after ≈ are worked out from the molar mass of the structure shown. Some results are limits rather than exact numbers.

On to `CC(=O)c1cccc(C(=O)Nc2nc(-c3ccccn3)cs2)c1`, for which, in [1], the selectivity ratio stood at 4. Also, the EC50 – broadly, the concentration giving half of the maximal effect – in data set [2] was found to be 1.5 µM. Moreover, the results for the MIC99 in data set [3], in [4] and in data set [5] were 0.098 µM (≈ 0.0317 µg/mL), 0.19 µM (≈ 0.0614 µg/mL) and 0.39 µM (≈ 0.126 µg/mL), respectively.
In the same order, the values of `O=C(Nc1nc(-c2ccccn2)cs1)c1c(F)cccc1F` are 4, 3.2 µM, 0.19 µM (≈ 0.0603 µg/mL), 0.78 µM (≈ 0.248 µg/mL) and 0.78 µM (≈ 0.248 µg/mL).
For `O=C(Nc1nc(-c2ccccn2)cs1)c1ccccc1` the same measures were 18, 7.1 µM, 0.19 µM (≈ 0.0535 µg/mL), 0.19 µM (≈ 0.0535 µg/mL) and 0.39 µM (≈ 0.11 µg/mL).
For `O=C(Nc1nc(-c2ccccn2)cs1)c1cccc(Br)c1`, the t1/2 in [6] was 11 min. This compound also registered an EC50 in [2] of 16.1 µM. In addition, the MIC99 (as a rule, the lowest concentration that inhibits either 99% of growth or 99% of the strains tested, depending on the study) in data set [3] came to 0.049 µM (≈ 0.0177 µg/mL); in data set [4] it was 0.024 µM (≈ 0.00865 µg/mL); in data set [5], 0.098 µM (≈ 0.0353 µg/mL).
`O=C(Nc1nc(-c2ccccn2)cs1)c1cccc(F)c1F`: in data set [1], the selectivity ratio was 18. Besides, in [2], the response was half-maximal at 7.2 µM (EC50). The MIC99 in data set [3] worked out at 0.098 µM (≈ 0.0311 µg/mL); in data set [4] it was 0.19 µM (≈ 0.0603 µg/mL); in [5] it was 0.39 µM (≈ 0.124 µg/mL).
For `O=C(Nc1nc(-c2ccccn2)cs1)c1cc(F)ccc1F` the same measures were 8, 3.3 µM, 0.098 µM (≈ 0.0311 µg/mL), 0.19 µM (≈ 0.0603 µg/mL) and 0.39 µM (≈ 0.124 µg/mL).
Turning to `COc1ccc(C(=O)Nc2nc(-c3ccccn3)cs2)cc1`, the t1/2 in data set [6] is on record as 16 min. For the same compound, the selectivity ratio in data set [1] was determined as 24. The same compound registered an EC50 in [2] of 9.2 µM. The values for the MIC99 in data set [3], in data set [4] and in [5] were 0.098 µM (≈ 0.0305 µg/mL), 0.19 µM (≈ 0.0592 µg/mL) and 0.39 µM (≈ 0.121 µg/mL), respectively.
As for `O=C(Nc1nc(-c2ccccn2)cs1)c1ccccc1OCc1ccccc1`, the solubility entry in [7] is reported as “Insoluble”. For the same compound, the MIC99 in [3] is 50 µM (≈ 19.4 µg/mL); in [4], more than 50 µM; in data set [5], more than 50 µM.
In the case of `O=C(Nc1nc(-c2ccccn2)cs1)c1ccc(Br)cc1`, the t1/2 in data set [6] was determined as 6.8 min. This compound also returned an EC50 in data set [2] of 4.7 µM. The MIC99 in data set [3] was found to be 0.049 µM (≈ 0.0177 µg/mL); in data set [4] it was 0.098 µM (≈ 0.0353 µg/mL); in [5] it was 0.19 µM (≈ 0.0684 µg/mL).
In the case of `O=C(Nc1nc(-c2ccccn2)cs1)c1cccc(OCc2ccccc2)c1`, the selectivity ratio in data set [1] was found to be 32. In data set [2], this compound gave an EC50 of 14.4 µM. Moreover, the values for the MIC99 in data set [3], in [4] and in data set [5] were 0.19 µM (≈ 0.0736 µg/mL), 0.049 µM (≈ 0.019 µg/mL) and 0.39 µM (≈ 0.151 µg/mL), respectively.
Regarding `O=C(Nc1nc(-c2ccccn2)cs1)c1cc(F)cc(F)c1`, in data set [1], the selectivity ratio came to 8. This compound registered an EC50 in [2] of 1.5 µM. Further, the results for the MIC99 in data set [3], in data set [4] and in data set [5] were 0.049 µM (≈ 0.0155 µg/mL), 0.098 µM (≈ 0.0311 µg/mL) and 0.19 µM (≈ 0.0603 µg/mL), respectively.
Turning to `Cc1cccc(C(=O)Nc2nc(-c3ccccn3)cs2)c1`, the t1/2 in data set [6] turned out to be 6.7 min. Also, the selectivity ratio in [1] came to 11. The same compound registered an EC50 in data set [2] of 4.1 µM. Moreover, the results for the MIC99 in [3], in [4] and in data set [5] were 0.049 µM (≈ 0.0145 µg/mL), 0.049 µM (≈ 0.0145 µg/mL) and 0.19 µM (≈ 0.0561 µg/mL), respectively.
Turning to `O=C(Nc1nc(-c2ccccn2)cs1)c1cccc(F)c1`, in data set [1], the selectivity ratio stood at 3. The compound also returned an EC50 in data set [2] of 1.2 µM. The MIC99 in data set [3] stood at 0.049 µM (≈ 0.0147 µg/mL); in [4] it was 0.098 µM (≈ 0.0293 µg/mL); in data set [5], 0.19 µM (≈ 0.0569 µg/mL).
In the same order, the values of `Cc1ccc(C(=O)Nc2nc(-c3ccccn3)cs2)cc1` are 27, 10.5 µM, 0.098 µM (≈ 0.0289 µg/mL), 0.19 µM (≈ 0.0561 µg/mL) and 0.39 µM (≈ 0.115 µg/mL).
Take `Cc1ccccc1C(=O)Nc1nc(-c2ccccn2)cs1`: the selectivity ratio in data set [1] came out at 16. The compound further came in with an EC50 in data set [2] of 6.3 µM. Further, the values for the MIC99 in data set [4] and in data set [5] were 0.19 µM (≈ 0.0561 µg/mL) and 0.39 µM (≈ 0.115 µg/mL), respectively.
For `O=C(Nc1nc(-c2ccccn2)cs1)c1ccccn1`, in data set [1], the selectivity ratio was 0.9. This compound also displayed an EC50 in data set [2] of 5.4 µM. Further, the MIC99 in data set [3] came to 1.6 µM (≈ 0.452 µg/mL); in data set [4] it was 3.1 µM (≈ 0.875 µg/mL); in data set [5], 6.3 µM (≈ 1.78 µg/mL).
For `O=C(Nc1nc(-c2ccccn2)cs1)c1cccc(Cl)c1`, the Drug metabolism entry in data set [8] is given as “Active”. The t1/2 in data set [9] worked out at 28 min; in data set [6], 19 min. In addition, in data set [1], the selectivity ratio was determined as 30. In [2], this compound had an EC50 of 7 µM. Further, the MIC99 in data set [3] was determined as 0.049 µM (≈ 0.0155 µg/mL); in [4], 0.024 µM (≈ 0.00758 µg/mL); in [5], 0.19 µM (≈ 0.06 µg/mL).
On to `CC(=O)c1ccccc1C(=O)Nc1nc(-c2ccccn2)cs1`, for which the selectivity ratio in data set [1] came to 7. It took 86.7 µM to reach a half-maximal effect in [2] (EC50). In addition, the values for the MIC99 in data set [3], in [4] and in data set [5] were 3.13 µM (≈ 1.01 µg/mL), 12.5 µM (≈ 4.04 µg/mL) and 12.5 µM (≈ 4.04 µg/mL), respectively.
In the case of `COc1ccccc1C(=O)Nc1nc(-c2ccccn2)cs1`, the selectivity ratio in data set [1] came to 7. The same compound returned an EC50 in [2] of 43.5 µM. Further, the MIC99 in data set [3] was 1.6 µM (≈ 0.498 µg/mL); in data set [4] it was 3.1 µM (≈ 0.965 µg/mL); in [5] it was 6.3 µM (≈ 1.96 µg/mL).

The values are drawn from ChEMBL document CHEMBL2440116, “Structure-activity relationships of 2-aminothiazoles effective against Mycobacterium tuberculosis” (Bioorg Med Chem, 2013).
